{"source": "ChEMBL document CHEMBL1122293", "about": "“Synthesis, evaluation of chemical reactivity, and murine antineoplastic activity of 2-hydroxy-5-(3,4-dichlorophenyl)-6,7-bis(hydroxymethyl)-2,3-dihydro-1H- pyrrolizine bis(2-propylcarbamate) and 2-acyloxy derivatives as potential water-soluble prodrugs” (J Med Chem, 1983)", "key": {"[1]": {"assay": "Water solubility of the compound", "format": "ADME", "settings": "read-out: S", "outline": "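Excess bis(carbamate) (30-60 mg) in 2 mL distilled water, vortexed 10 min, filtered through Teflon wool and diluted. UV absorbance read at 291 nm. Concentration from a linear Beer's law calibration made with a salt standard (r = 0.998).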"}}, "data": [{"compound": "CC(C)NC(=O)OCc1c(COC(=O)NC(C)C)c(-c2ccc(Cl)c(Cl)c2)n2c1CC(OC(=O)CCC(=O)[O-])C2.[K+]", "note": "(configuration not stated)", "values": [{"measurement": "solubility", "setting": "[1]", "value": 38.8, "unit": "mM"}, {"measurement": "half-life", "setting": "Half life was determined", "value": 1.53, "unit": "h"}]}]}
